Screening results: PubChem, several laboratories
The list is not random: actives were taken first. Their share in the collection is about 0.27%.
Bim-Bcl-W – human Bim-Bcl-W interaction inhibition. Q92843. bead-based flow cytometry, Bim peptide-Bcl-W binding. inhibition, % at 10 µM. hit rate 0.02% among 190,000. AID 952;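 also: higher means less fluorescent Bim peptide bound to Bcl-W beads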
Bim-Bcl-XL – disrupts Bim peptide binding to human Bcl-XL. Q07817. bead flow cytometry, fluorescence. inhibition, % at 10 µM. hit rate 0.04% among 190,000
Bcl-2 Bim block – disrupts Bim peptide binding to human Bcl-2; P10415; Bead-based flow cytometry, Bim peptide-Bcl-2 binding; inhibition, % at 10 µM; hit rate 0.06% among 190,000; in the data active = inhibition above about 40%
Bfl-1 Bim block – human Bim-Bfl-1 interaction inhibition; Q16548; inhibition, % at 10 µM; Bead-based flow cytometry, Bim-Bfl-1 binding inhibition; hit rate 0.12% among 190,000
Mdm2 ligase inh – blocks human Mdm2 ubiquitin ligase activity. Q00987. cell-based MDM2 ubiquitination luciferase reporter, 2 h; 0 = plate control, 100 = twice control, blank-subtracted. signal enhancement, % at 5 µM. hit rate 0.11% among 210,000. AID 1230;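 active = signal enhancement of 30% or more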;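 also: luminescence tracks abundance of the self-degrading MDM2-luciferase fusion protein; higher signal means inhibition of MDM2 E3 ligase activity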
Target sequence (Q00987 whole entry, looked up, the tested form may be a part): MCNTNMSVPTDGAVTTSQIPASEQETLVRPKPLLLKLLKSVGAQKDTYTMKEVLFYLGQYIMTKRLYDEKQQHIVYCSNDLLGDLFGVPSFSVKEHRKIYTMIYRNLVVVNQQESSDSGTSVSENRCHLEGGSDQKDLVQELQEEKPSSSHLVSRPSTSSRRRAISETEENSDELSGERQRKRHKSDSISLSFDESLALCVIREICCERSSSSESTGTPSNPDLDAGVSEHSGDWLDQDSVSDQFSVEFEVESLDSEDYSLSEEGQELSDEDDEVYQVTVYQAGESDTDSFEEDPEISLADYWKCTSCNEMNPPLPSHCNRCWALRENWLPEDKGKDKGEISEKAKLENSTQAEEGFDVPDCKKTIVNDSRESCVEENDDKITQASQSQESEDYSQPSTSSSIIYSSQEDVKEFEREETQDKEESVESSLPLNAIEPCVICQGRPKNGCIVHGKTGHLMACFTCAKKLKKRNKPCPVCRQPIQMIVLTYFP
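Assay system: mammalian cells stably expressing self-ubiquitinating, self-degrading MDM2 E3–luciferase fusion. Quantity: 2000 cells in each well. Medium: DMEM culture medium. Compound dosing: single-point 5 µM. Timing: cell settling 4 h, compound treatment 2 h, both 37 °C. Technique: luciferase luminescence. Read-out basis: percent signal gain over controls, blank-subtracted. Benchmarks: plate controls and plate blanks.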
Bcl-B Bim block – inhibitors of Bim-Bcl-B interaction, human. hit rate 0.073% among 190,000. inhibition, % at 10 µM. bead-based flow cytometry, Bim peptide-Bcl-B binding
Hits are given with their value; – = inactive; · = no result given. Rule as the data show it, unless noted: active = inhibition above about 40%.

SMILES	Bim-Bcl-W	Bim-Bcl-XL	Bcl-2 Bim block	Bfl-1 Bim block	Mdm2 ligase inh	Bcl-B Bim block
Cc1ccc(-c2cc(-c3ccccc3Cl)c(C#N)c(N)n2)o1	–	–	–	–	–	–
CCOC(=O)c1c2c3c(c(Cl)ccc3[nH]c1=O)C(=O)c1ccccc1-2	–	51	–	–	–	–
O=C(NNC(=O)c1cc([N+](=O)[O-])ccc1Cl)c1cccs1	–	–	–	–	–	–
N/C(=N\OC(=O)c1cccs1)C1(c2ccc(Cl)cc2Cl)CC1	·	·	·	·	–	·
COc1cc(C(=O)Nc2ccc(S(=O)(=O)N3CCOCC3)cc2)c([N+](=O)[O-])cc1OC	–	–	–	–	–	–
Cc1c(N2C(=O)c3ccc4c5c(ccc(c35)C2=O)CC4)c(=O)n(-c2ccccc2)n1C	–	–	–	–	–	58
O=C1/C(=C/c2cccc([N+](=O)[O-])c2)CCc2ccccc21	–	–	–	–	–	–
O=C1N=C(N2CCOCC2)S/C1=C/c1ccc(-c2ccc(F)cc2)o1	–	–	–	–	–	–
N=C1C(c2nc3ccccc3[nH]2)=C(O)CN1c1ccccc1	–	–	–	–	41	–
Clc1ccc(Cn2cccn2)cn1	–	–	–	–	–	–
N#Cc1cc(-c2ccccc2)nn1-c1ccccc1	–	–	–	57	–	–
CN(c1ccccc1)S(=O)(=O)c1cccc(C(=O)Nc2nn[nH]n2)c1	·	·	·	·	–	·
Cc1ccc(-c2ccc(/C=C3\SC(N4CCOCC4)=NC3=O)o2)cc1	–	–	–	41	–	–
COC(=O)c1c(C(=O)OC)c2cccc3cc(-c4ccccc4)c4ccc1c4n32	–	–	–	44	–	–
CN(Cc1ccccc1)C(=O)c1[nH]cnc1C(=O)N[C@@H](CCCCNC(=O)OC(C)(C)C)C(=O)OC(C)(C)C	–	–	83	45	·	73
C=CCOC(=O)/C=C/C(=O)NC(N)=O	·	·	·	·	–	·
CC(C)=C1SC(N2CCN(c3ccc(C)cc3)CC2)=NC1=O	–	–	–	–	–	–
Cc1ccc(-n2ccc(=O)c(-c3ccnc(SCc4cccc(Cl)c4)n3)n2)cc1	–	–	79	56	–	74
Cc1nc2ccc(NC(=O)c3cc([N+](=O)[O-])cc([N+](=O)[O-])c3Cl)cc2s1	–	–	–	52	–	–
O=C(O)c1cc(NS(=O)(=O)c2ccc(N3CCCCC3)c([N+](=O)[O-])c2)cc(C(=O)O)c1	–	–	–	–	–	–
COc1ccc(OCC(=O)N/N=C(\C)CC(=O)Nc2cccc([N+](=O)[O-])c2)cc1	–	–	–	–	32	–
N=C1C(c2nc3ccccc3[nH]2)=C(O)CN1c1ccc(CC(=O)O)cc1	–	–	–	–	–	–
CC(=O)c1ccc(NC(=O)Nc2ccncc2)cc1	–	–	–	–	–	–
O=C(CC1C(=O)NCCN1Cc1cccc(Oc2ccccc2)c1)NCCCn1cccn1 (configuration not stated)	–	–	–	–	–	–
N/C(Cc1ccc(Cl)c(Cl)c1)=N\OC(=O)c1cccs1	–	–	–	–	–	41
SMILES	Bim-Bcl-W	Bim-Bcl-XL	Bcl-2 Bim block	Bfl-1 Bim block	Mdm2 ligase inh	Bcl-B Bim block
O=C1NC(=O)c2cc(NC(=O)C3COc4ccccc4O3)ccc21 (configuration not stated)	–	–	–	–	43	–
COc1ccc(C(=S)N2CCCCCC2)cc1	46	53	–	52	·	–
O=C(Nc1ccncc1)Nc1ccncc1	–	–	–	–	41	–
O=C(C1=NOC(CNc2ncc(C(F)(F)F)cc2Cl)C1)N1CCOCC1 (configuration not stated)	–	–	–	–	–	–
Cc1nc2ccc(NC(=O)c3ccc(Cl)c([N+](=O)[O-])c3)cc2s1	–	–	–	–	–	–
O=C(O)C1CCC(Cn2c(SCc3cc(=O)n4cc(Cl)ccc4n3)nc3ccsc3c2=O)CC1 (configuration not stated)	–	–	–	–	–	–
O=C1N/C(=C/c2ccc(N3CCOCC3)o2)C(=O)N1c1ccccc1	–	–	–	–	47	–
COc1ccc(/C=N/n2cc(-c3ccccc3)nc2N)cc1	–	–	84	65	–	84
COc1ccc(C2=Nn3c(nnc3-c3ccco3)SC2)cc1	–	–	–	–	–	–
O=C1NC(=S)S/C1=C/c1ccc(N2CCOCC2)o1	–	–	–	53	–	–
CCN1C/C(=C/c2ccc(OC)c(O)c2)C(=O)/C(=C/c2ccc(OC)c(O)c2)C1	–	–	–	–	50	–
CCN(CC)c1ccc2c(c1)CCCN2	49	–	41	62	–	–
CC(C)=C1SC(N2CCN(c3cccc(C(F)(F)F)c3)CC2)=NC1=O	–	–	–	–	30	–
CCn1c(CN2CCN(Cc3ccc(C)cc3)C(CCO)C2)nc2ccccc21 (configuration not stated)	–	–	–	–	–	–
CCN1C/C(=C\c2cccc([N+](=O)[O-])c2)C(=O)/C(=C/c2cccc([N+](=O)[O-])c2)C1	–	–	–	–	39	–
CC1(C)Oc2ccc(NC(=O)C3COc4ccccc4O3)cc2O1 (configuration not stated)	–	–	–	–	–	–
Cc1c(N2C(=O)c3ccc(Br)cc3C2=O)c(=O)n(-c2ccccc2)n1C	–	–	–	–	–	–
O=[N+]([O-])c1ccc(/C=N/N=C/c2ccc([N+](=O)[O-])o2)o1	–	–	–	–	77	–
CC(Nc1ccc2c(c1)OCCO2)C(=O)N1c2ccccc2CC1C (configuration not stated)	–	–	–	–	–	–
Cc1cc(NC(=O)CSc2nc(-c3ccccc3)nc3c2c(=O)n(C)c(=O)n3C)no1	–	–	–	–	–	–
Cn1nnnc1SCc1ccc([N+](=O)[O-])cc1	–	–	–	–	–	–
Cc1ccc(-c2cc(-c3ccccc3)c(C#N)c(N)n2)o1	–	–	–	42	–	–
Cc1ccc(C=C2C(Cl)=C(Cl)C(Cl)=C2Cl)cc1	·	·	·	·	49	·
Oc1ccc(C2=Nn3c(nnc3-c3ccco3)SC2)cc1O	–	55	–	–	–	–
Cc1[nH]c2ccccc2c1C(=O)COC(=O)c1c(-c2c(F)cccc2Cl)noc1C	–	41	–	43	–	–
Cc1ccccc1CSc1nc(C(C)(C)C)cc(=O)[nH]1	–	–	–	–	–	–
COc1ccc(C(=S)N2CCNCC2)cc1	–	–	–	–	–	–
COc1ccccc1-c1nnc(Nc2nc3c(OC)cccc3s2)o1	–	–	–	–	39	–
Cc1cc(NC(=O)CSc2nc(C(C)C)nc3c2c(=O)n(C)c(=O)n3C)no1	–	–	–	–	33	–
CSc1ccc(CN2CCN(C(C)C)C(CCO)C2)cc1 (configuration not stated)	–	–	–	–	–	–
